According to ChEMBL document CHEMBL3102739, “Synthesis and antiproliferative activity of conformationally restricted 1,2,3-triazole analogues of combretastatins in the sea urchin embryo model and against human cancer cell lines” (Bioorg Med Chem, 2014):

Columns and labels:
[1] = Growth inhibition of human NCI-ADR-RES cells after 48 hrs by SRB assay; format: functional
IGROV-1 = assay: Growth inhibition of human IGROV1 cells after 48 hrs by SRB assay; format: functional; settings: IGROV-1, 48 h
[2] = Growth inhibition of human OVCAR5 cells after 48 hrs by SRB assay; format: functional; settings: OVCAR-5, 48 h
[3] = Growth inhibition of human HCC2998 cells after 48 hrs by SRB assay; format: functional; settings: HCC 2998, 48 h
NCI-H23 = assay: Growth inhibition of human NCI-H23 cells after 48 hrs by SRB assay; format: functional; settings: NCI-H23, 48 h
HOP-62 = assay: Growth inhibition of human HOP62 cells after 48 hrs by SRB assay; format: functional; settings: HOP-62, 48 h
KM12 = assay: Growth inhibition of human KM12 cells after 48 hrs by SRB assay; format: functional; settings: KM12, 48 h
RPMI-8226 = assay: Growth inhibition of human RPMI8226 cells after 48 hrs by SRB assay; format: functional; settings: RPMI-8226, 48 h
M14 = assay: Growth inhibition of human M14 cells after 48 hrs by SRB assay; format: functional; settings: M14, 48 h
DU-145 = assay: Growth inhibition of human DU145 cells after 48 hrs by SRB assay; format: functional; settings: DU-145, 48 h
OVCAR-3 = assay: Growth inhibition of human OVCAR3 cells after 48 hrs by SRB assay; format: functional; settings: OVCAR-3, 48 h
MDA-MB-231 = assay: Growth inhibition of human MDA-MB-231 cells after 48 hrs by SRB assay; format: functional; settings: MDA-MB-231, 48 h
TK-10 = assay: Growth inhibition of human TK10 cells after 48 hrs by SRB assay; format: functional; settings: TK-10, 48 h
NCI-H522 = assay: Growth inhibition of human NCI-H522 cells after 48 hrs by SRB assay; format: functional; settings: NCI-H522, 48 h
Paracentrotus lividus [4] = assay: Antimitotic activity against sea urchin embryo free-swimming blastula model assessed as embryo spinning compound treated at 8 to 10 hrs post-fertilization measured after 0.25 to 20 hrs; format: functional, Blastula stage
[5] = Growth inhibition of human SF539 cells after 48 hrs by SRB assay; format: functional; settings: SF-539, 48 h
ACHN = assay: Growth inhibition of human ACHN cells after 48 hrs by SRB assay; format: functional
SF-268 = assay: Growth inhibition of human SF268 cells after 48 hrs by SRB assay; format: functional; settings: SF-268, 48 h
A549 = assay: Growth inhibition of human A549 cells after 48 hrs by SRB assay; format: functional; settings: A549, 48 h
HT-29 = assay: Growth inhibition of human HT-29 cells after 48 hrs by SRB assay; format: functional; settings: HT-29, 48 h
PC-3 = assay: Growth inhibition of human PC3 cells after 48 hrs by SRB assay; format: functional; settings: PC-3, 48 h
HCT-116 = assay: Growth inhibition of human HCT116 cells after 48 hrs by SRB assay; format: functional; settings: HCT-116, 48 h
NCI-H226 = assay: Growth inhibition of human NCI-H226 cells after 48 hrs by SRB assay; format: functional; settings: NCI-H226, 48 h
HL-60(TB) = assay: Growth inhibition of human HL-60(TB) cells after 48 hrs by SRB assay; format: functional; settings: HL-60, 48 h
[6] = Growth inhibition of human OVCAR4 cells after 48 hrs by SRB assay; format: functional; settings: OVCAR-4, 48 h
LOX IMVI = assay: Growth inhibition of human LOXIMVI cells after 48 hrs by SRB assay; format: functional
SK-MEL-2 = assay: Growth inhibition of human SK-MEL-2 cells after 48 hrs by SRB assay; format: functional; settings: SK-MEL-2, 48 h
786-0 = assay: Growth inhibition of human 786-0 cells after 48 hrs by SRB assay; format: functional; settings: 786-0, 48 h
HCT-15 = assay: Growth inhibition of human HCT15 cells after 48 hrs by SRB assay; format: functional; settings: HCT-15, 48 h
SNB-75 = assay: Growth inhibition of human SNB75 cells after 48 hrs by SRB assay; format: functional; settings: SNB-75, 48 h
MOLT-4 = assay: Growth inhibition of human MOLT4 cells after 48 hrs by SRB assay; format: functional; settings: MOLT-4, 48 h
[7] = Growth inhibition of human EKVX cells after 48 hrs by SRB assay; format: functional
K562 = assay: Growth inhibition of human K562 cells after 48 hrs by SRB assay; format: functional; settings: K562, 48 h
[8] = Growth inhibition of human UO31 cells after 48 hrs by SRB assay; format: functional; settings: UO-31, 48 h
CCRF-CEM = assay: Growth inhibition of human CCRF-CEM cells after 48 hrs by SRB assay; format: functional
MDA-MB-435 = assay: Growth inhibition of human MDA-MB-435 cells after 48 hrs by SRB assay; format: functional; settings: MDA-MB-435, 48 h
[9] = Growth inhibition of human UACC257 cells after 48 hrs by SRB assay; format: functional; settings: UACC-257, 48 h
NCI-H322M = assay: Growth inhibition of human NCI-H322M cells after 48 hrs by SRB assay; format: functional
NCI-H460 = assay: Growth inhibition of human NCI-H460 cells after 48 hrs by SRB assay; format: functional; settings: NCI-H460, 48 h
U-251 = assay: Growth inhibition of human U251 cells after 48 hrs by SRB assay; format: functional; settings: U-251, 48 h
SN12C = assay: Growth inhibition of human SN12C cells after 48 hrs by SRB assay; format: functional
OVCAR-8 = assay: Growth inhibition of human OVCAR8 cells after 48 hrs by SRB assay; format: functional; settings: OVCAR-8, 48 h
SR = assay: Growth inhibition of human SR cells after 48 hrs by SRB assay; format: functional
MCF7 = assay: Growth inhibition of human MCF7 cells after 48 hrs by SRB assay; format: functional; settings: MCF7, 48 h
SK-OV-3 = assay: Growth inhibition of human SKOV3 cells after 48 hrs by SRB assay; format: functional; settings: SK-OV-3, 48 h
T47D = assay: Growth inhibition of human T47D cells after 48 hrs by SRB assay; format: functional
Paracentrotus lividus [10] = assay: Antimitotic activity against sea urchin embryo model assessed as cleavage alteration of fertilized egg compound treated at 8 to 20 mins post-fertilization and 45 to 55 mins prior to first mitotic cycle completion measured 2.5 to 5.5 hrs post-fertilization; format: functional
Outline: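 Fertilized eggs are exposed 8–20 min after fertilization to 2-fold decreasing concentrations. Stocks are 10 mM in DMSO, then diluted 10-fold in 95% EtOH; final DMSO is at most 0.05% and EtOH at most 1%. Embryos are kept as a monolayer, up to 2000 embryos/mL, in filtered seawater at room temperature. The value is the threshold concentration giving cleavage alteration, embryo death before hatching or full mitotic arrest. Duplicates were run.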

[11] = Growth inhibition of human Hs578T cells after 48 hrs by SRB assay; format: functional; settings: Hs-578T

SMILES: COc1ccc(-c2nn[nH]c2-c2cc(OC)c(OC)c(OC)c2)cc1
- GI50 [1]: < 0.01 µM
- GI50 (IGROV-1): < 0.01 µM
- GI50 [2]: < 0.01 µM
- GI50 [3]: < 0.01 µM
- GI50 (NCI-H23): < 0.01 µM
- GI50 (HOP-62): < 0.01 µM
- GI50 (KM12): < 0.01 µM
- GI50 (RPMI-8226): < 0.01 µM
- GI50 (M14): < 0.01 µM
- GI50 (DU-145): < 0.01 µM
- GI50 (OVCAR-3): < 0.01 µM
- GI50 (MDA-MB-231): < 0.01 µM
- GI50 (TK-10): < 0.01 µM
- GI50 (NCI-H522): < 0.01 µM
- EC (Paracentrotus lividus [4]): 0.1 µM
- GI50 [5]: < 0.01 µM
- GI50 (ACHN): 0.015 µM
- GI50 (SF-268): 0.021 µM
- GI50 (A549): < 0.01 µM
- GI50 (HT-29): < 0.01 µM
- GI50 (PC-3): 0.043 µM
- GI50 (HCT-116): < 0.01 µM
- GI50 (NCI-H226): 0.051 µM
- GI50 (HL-60(TB)): < 0.01 µM
- GI50 [6]: < 0.01 µM
- GI50 (LOX IMVI): < 0.01 µM
- GI50 (SK-MEL-2): < 0.01 µM
- GI50 (786-0): < 0.01 µM
- GI50 (HCT-15): < 0.01 µM
- GI50 (SNB-75): < 0.01 µM
- GI50 (MOLT-4): 0.012 µM
- GI50 [7]: < 0.01 µM
- GI50 (K562): < 0.01 µM
- GI50 [8]: 1.21 µM
- GI50 (CCRF-CEM): < 0.01 µM
- GI50 (MDA-MB-435): < 0.01 µM
- GI50 [9]: < 0.01 µM
- GI50 (NCI-H322M): < 0.01 µM
- GI50 (NCI-H460): < 0.01 µM
- GI50 (U-251): < 0.01 µM
- GI50 (SN12C): < 0.01 µM
- GI50 (OVCAR-8): < 0.01 µM
- GI50 (SR): < 0.01 µM
- GI50 (MCF7): < 0.01 µM
- GI50 (SK-OV-3): < 0.01 µM
- GI50 (T47D): 2.66 µM
- EC (Paracentrotus lividus [10]): 0.005 µM
- GI50 [11]: < 0.01 µM

SMILES: COc1ccc(-c2nn[nH]c2-c2cc(OC)c3c(c2OC)OCO3)cc1
- GI50 [1]: 0.296 µM
- GI50 (IGROV-1): 0.72 µM
- GI50 [2]: 3.63 µM
- GI50 [3]: 1.11 µM
- GI50 (NCI-H23): 1 µM
- GI50 (HOP-62): 0.899 µM
- GI50 (KM12): 0.412 µM
- GI50 (RPMI-8226): 0.816 µM
- GI50 (M14): 0.341 µM
- GI50 (DU-145): 1.42 µM
- GI50 (OVCAR-3): 0.363 µM
- GI50 (MDA-MB-231): 1.13 µM
- GI50 (TK-10): 6.37 µM
- GI50 (NCI-H522): 0.301 µM
- EC (Paracentrotus lividus [4]): >5 µM
- GI50 [5]: 0.909 µM
- GI50 (ACHN): 6.79 µM
- GI50 (SF-268): 4.02 µM
- GI50 (A549): 0.532 µM
- GI50 (HT-29): 0.376 µM
- GI50 (PC-3): 1.93 µM
- GI50 (HCT-116): 0.353 µM
- GI50 (NCI-H226): 15.2 µM
- GI50 (HL-60(TB)): 0.307 µM
- GI50 [6]: 4.68 µM
- GI50 (LOX IMVI): 0.547 µM
- GI50 (SK-MEL-2): 0.326 µM
- GI50 (786-0): 1.4 µM
- GI50 (HCT-15): 0.454 µM
- GI50 (SNB-75): 0.437 µM
- GI50 (MOLT-4): 0.529 µM
- GI50 [7]: 2.79 µM
- GI50 (K562): 0.493 µM
- GI50 [8]: 2.96 µM
- GI50 (CCRF-CEM): 0.684 µM
- GI50 (MDA-MB-435): 0.193 µM
- GI50 [9]: 0.595 µM
- GI50 (NCI-H322M): 2.89 µM
- GI50 (NCI-H460): 0.409 µM
- GI50 (U-251): 0.362 µM
- GI50 (SN12C): 4.67 µM
- GI50 (OVCAR-8): 1.32 µM
- GI50 (SR): 0.304 µM
- GI50 (MCF7): 0.352 µM
- GI50 (SK-OV-3): 0.854 µM
- GI50 (T47D): 0.716 µM
- EC (Paracentrotus lividus [10]): 0.5 µM
- GI50 [11]: 1.35 µM
